Results from ChEMBL document CHEMBL5512639, “Insights from structure-activity relationships and the binding mode of peptidic α-ketoamide inhibitors of the malaria drug target subtilisin-like SUB1” (Eur J Med Chem, 2024).
Calls of active or inactive are those of the source. The rule behind the calls is not given here. Numbered stars: 1 amine (or outer) side, 2 acyl side, 3 side chain; on linkers, the order of the positions; unused ones are H or OH. Square brackets hold non-standard residues; d marks the D form. Peptide text beside a SMILES is read from it. * marks the point of attachment. Ala(1H-tetrazol-5-yl) = N[C@@H](Cc1nnn[nH]1)C(=O)O; Asp(3,3-Me2) = CC(C)(C(=O)O)[C@H](N)C(=O)O; Gly(cPent) = N[C@H](C(=O)O)C1CCCC1; X1 = C[C@H](N[*:1])C(=O)C(=O)[*:2]; Nva(3-Et) = CCC(CC)[C@H](N)C(=O)O; Pyrazinecarbonyl = O=C(c1cnccn1)*; Cha = N[C@@H](CC1CCCCC1)C(=O)O; αMeL = CC(C)C[C@](C)(N)C(=O)O; Chg = N[C@H](C(=O)O)C1CCCCC1; Phg = N[C@H](C(=O)O)c1ccccc1; Tle = CC(C)(C)[C@H](N)C(=O)O; Dab = NCC[C@H](N)C(=O)O; Dha = C=C(N)C(=O)O; OAll = C=CCO*

Legend:
Plasmodium falciparum [1] = assay: Antiparasitic activity against Plasmodium falciparum infected in human Erythrocyte assessed as inhibition of merozoite egress from human Erythrocyte measured for 8 hrs by flow cytometry analysis; format: functional, organism-based
Outline: (§1)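 P. falciparum cultured in human RBCs, RPMI 1640 with 25 mM HEPES, 2.5% Albumax II, 100 μM hypoxanthine, 37 °C, 5% O2/5% CO2. Sorbitol-synchronized, plasmion-enriched late schizonts at 2% hematocrit, 1% parasitemia exposed to compound for 8 h. Fixed in glutaraldehyde, permeabilized, RNase-treated, stained with YOYO-1. Ring parasitemia by flow cytometry (100,000 events) vs DMSO. Triplicate; IC50 from 16 concentrations, 180 to 0.8 μM.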

Plasmodium falciparum [2] = assay: Antiparasitic activity against Plasmodium falciparum infected in human Erythrocyte assessed as inhibition of merozoite egress from human Erythrocyte at 100 uM measured for 8 hrs by flow cytometry analysis relative to control; format: functional; outline: as §1
[3] = biological target: T1, Subtilisin-like protease 1 (Plasmodium falciparum, UniProt O61142); assay: Inhibition of full length recombinant Plasmodium falciparum SUB1 using Dabsyl-KLVSADNIDIS-EDANS as substrate measured every 2 mins for 1 hr by FRET assay
T1 sequence (O61142 whole entry): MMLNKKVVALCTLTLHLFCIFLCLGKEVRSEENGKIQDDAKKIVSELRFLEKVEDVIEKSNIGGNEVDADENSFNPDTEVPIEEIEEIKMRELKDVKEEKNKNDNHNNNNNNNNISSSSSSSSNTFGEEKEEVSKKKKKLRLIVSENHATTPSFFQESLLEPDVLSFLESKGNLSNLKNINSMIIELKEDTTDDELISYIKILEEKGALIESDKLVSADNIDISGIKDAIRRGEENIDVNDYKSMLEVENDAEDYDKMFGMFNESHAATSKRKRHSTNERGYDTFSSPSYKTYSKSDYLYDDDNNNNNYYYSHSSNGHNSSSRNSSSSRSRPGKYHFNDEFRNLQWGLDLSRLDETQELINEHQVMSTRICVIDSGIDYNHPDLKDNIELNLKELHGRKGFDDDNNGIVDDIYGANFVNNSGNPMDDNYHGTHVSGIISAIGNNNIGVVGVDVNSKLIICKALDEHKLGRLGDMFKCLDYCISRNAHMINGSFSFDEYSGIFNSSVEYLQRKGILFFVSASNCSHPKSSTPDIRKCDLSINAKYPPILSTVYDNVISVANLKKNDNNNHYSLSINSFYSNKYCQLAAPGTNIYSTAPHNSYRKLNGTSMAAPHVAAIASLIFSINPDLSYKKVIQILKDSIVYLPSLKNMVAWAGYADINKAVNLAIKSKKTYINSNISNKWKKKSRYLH

[4] = Inhibition of full length recombinant Plasmodium vivax SUB1 expressed in Drosophila S2 cells using Dabsyl-KLVGADDV-SLA-EDANS as substrate measured every 2 mins for 1 hr by FRET assay
Plasmodium falciparum [5] = assay: Antiparasitic activity against Plasmodium falciparum infected in human Erythrocyte assessed as inhibition of merozoite egress from human Erythrocyte at 25 uM measured for 8 hrs by flow cytometry analysis relative to control; format: functional; outline: as §1
[6] = Selectivity ratio of IC50 for inhibition of full length recombinant Plasmodium vivax SUB1 expressed in Drosophila S2 cells using Dabsyl-KLVGADDV-SLA-EDANS as substrate to IC50 for inhibition of full length recombinant Plasmodium falciparum SUB1 using Dabsyl-KLVSADNIDIS-EDANS as substrate
[7] = test system: Subtilisin-like protease 1 (Plasmodium vivax); assay: Binding affinity to Plasmodium vivax SUB1 catalytic domain assessed as thermal stabilization by measuring change in melting temperature by differential scanning fluorimetry
[8] = test system: Subtilisin-like protease 1 (Plasmodium vivax); assay: Binding affinity to Plasmodium vivax SUB1 using Dabsyl-KLVGADDV-SLA-EDANS as substrate using catalytic domain assessed as bound half life by jump dilution assay
[9] = test system: Subtilisin-like protease 1 (Plasmodium vivax); assay: Binding affinity to Plasmodium vivax SUB1 using Dabsyl-KLVGADDV-SLA-EDANS as substrate using catalytic domain assessed as dissociation constant (Koff) by jump dilution assay

| Compound | IC50 [4] | inhibition at 100 µM (Plasmodium falciparum [2]) | IC50 [3] | inhibition (Plasmodium falciparum [2]) | also measured |
| --- | --- | --- | --- | --- | --- |
| C[C@@H](NC[C@@H](O)[C@H](Cc1ccccc1)NC(=O)c1ccc(C(=O)N2CCN(C)CC2)cc1)c1ccccc1 | – | – | – | – | IC50 (Plasmodium falciparum [1]): 1.1 nM |
| C=CCOC(=O)CC[C@H](NC(=O)[C@H](Cc1nnn[nH]1)NC(=O)C(=O)[C@H](C)NC(=O)[C@H](C)NC(=O)[C@@H](NC(=O)[C@@H](NC(C)=O)[C@@H](C)CC)[C@@H](C)O)C(N)=O (Ac-ITA[X1][Ala(1H-tetrazol-5-yl)]E(OAll)-NH2) | 1240 nM | 2% | 24400 nM | – | – |
| CC[C@H](C)[C@H](NC(C)=O)C(=O)N[C@H](C(=O)N[C@@H](C)C(=O)N[C@@H](C)C(=O)C(=O)N[C@@H](Cc1nnn[nH]1)C(N)=O)[C@@H](C)O (Ac-ITA[X1][Ala(1H-tetrazol-5-yl)]-NH2) | 1770 nM | – | – | inactive | – |
| CC[C@H](C)[C@H](NC(=O)[C@H](CC(=O)O)NC(=O)C(=O)[C@H](C)NC(=O)[C@H](C)NC(=O)[C@@H](NC(=O)[C@@H](NC(C)=O)C1CCCC1)[C@@H](C)O)C(N)=O (Ac-[Gly(cPent)]TA[X1]DI-NH2) | 14 nM | 99.8% | 17 nM | – | inhibition at 25 µM (Plasmodium falciparum [5]): 25% |
| C=CCOC(=O)CC[C@H](NC(=O)[C@H](CC(=O)O)NC(=O)C(=O)[C@H](C)NC(=O)[C@H](C)NC(=O)[C@@H](NC(=O)[C@@H](NC(C)=O)C1CCCC1)C1CCCC1)C(N)=O (Ac-[Gly(cPent)][Gly(cPent)]A[X1]DE(OAll)-NH2) | 80 nM | 46% | 100 nM | – | Ratio IC50 [6]: 1.25; inhibition at 25 µM (Plasmodium falciparum [5]): 6% |
| C=CCOC(=O)CC[C@H](NC(=O)[C@H](CC(=O)O)NC(=O)C(=O)[C@H](C)NC(=O)[C@H](C)NC(=O)[C@@H](NC(=O)[C@@H](NC(C)=O)C1CCCCC1)[C@@H](C)O)C(N)=O (Ac-[Chg]TA[X1]DE(OAll)-NH2) | 200 nM | 13% | 1950 nM | – | Ratio IC50 [6]: 9 |
| CC(=O)N[C@H](C(=O)N[C@H](C(=O)N[C@@H](C)C(=O)N[C@@H](C)C(=O)C(=O)N[C@@H](CC(=O)O)C(=O)N[C@@H](CCC(=O)O)C(N)=O)[C@@H](C)O)C1CCCC1 (Ac-[Gly(cPent)]TA[X1]DE-NH2) | 30 nM | – | 88 nM | inactive | – |
| C=CCOC(=O)CC[C@H](NC(=O)[C@H](CC(=O)O)NC(=O)C(=O)[C@H](C)NC(=O)[C@H](C)NC(=O)[C@@H](NC(=O)[C@H](CC1CCCCC1)NC(C)=O)[C@@H](C)O)C(N)=O (Ac-[Cha]TA[X1]DE(OAll)-NH2) | 4080 nM | – | 34900 nM | inactive | ΔTm [7]: 6.8 °C; Ratio IC50 [6]: 9 |
| C=CCOC(=O)CC[C@H](NC(=O)[C@H](CC(=O)O)NC(=O)C(=O)[C@H](C)NC(=O)[C@H](C)NC(=O)[C@H](Cc1ccc(O)cc1)NC(=O)[C@@H](NC(C)=O)C1CCCC1)C(N)=O (Ac-[Gly(cPent)]YA[X1]DE(OAll)-NH2) | 25 nM | 44% | 150 nM | – | – |
| C=CCOC(=O)CC[C@H](NC(=O)[C@H](CO)NC(=O)C(=O)[C@H](C)NC(=O)[C@H](C)NC(=O)[C@@H](NC(=O)[C@@H](NC(C)=O)C1CCCC1)[C@@H](C)O)C(N)=O (Ac-[Gly(cPent)]TA[X1]SE(OAll)-NH2) | 10900 nM | 11% | 32200 nM | – | – |
| CC(=O)N[C@H](C(=O)N[C@H](C(=O)N[C@@H](C)C(=O)N[C@@H](C)C(=O)C(=O)N[C@@H](CC(=O)O)C(N)=O)[C@@H](C)O)C1CCCC1 (Ac-[Gly(cPent)]TA[X1]D-NH2) | 100 nM | 32% | 550 nM | – | T1/2 [8]: 20 min; K [9]: 0.034 min⁻¹ |
| C=CCOC(=O)CC[C@H](NC(=O)[C@@H](NC(=O)C(=O)[C@H](C)NC(=O)[C@H](C)NC(=O)[C@@H](NC(=O)[C@@H](NC(C)=O)C1CCCC1)[C@@H](C)O)C(C)(C)C(=O)O)C(N)=O (Ac-[Gly(cPent)]TA[X1][Asp(3,3-Me2)]E(OAll)-NH2) | 180 nM | 3% | 1030 nM | – | – |

Further lines, with some results ahead:

| IC50 [4] | Compound | inhibition at 100 µM (Plasmodium falciparum [2]) | IC50 [3] | inhibition (Plasmodium falciparum [2]) | also measured |
| --- | --- | --- | --- | --- | --- |
| 210 nM | C=CCOC(=O)CC[C@H](NC(=O)[C@H](CC(=O)O)NC(=O)C(=O)[C@H](C)NC(=O)[C@H](C)NC(=O)[C@@H](NC(=O)[C@@H](NC(C)=O)C(C)(C)C)[C@@H](C)O)C(N)=O (Ac-[Tle]TA[X1]DE(OAll)-NH2) | 4% | – | – | – |
| 240 nM | C=CCOC(=O)CC[C@H](NC(=O)[C@H](CC(=O)O)NC(=O)C(=O)[C@H](C)NC(=O)[C@H](C)NC(=O)[C@H](Cc1c[nH]c2ccccc12)NC(=O)[C@@H](NC(C)=O)[C@@H](C)CC)C(N)=O (Ac-IWA[X1]DE(OAll)-NH2) | 5% | – | – | – |
| 58400 nM | C=CCOC(=O)CC[C@H](NC(=O)[C@H](CC(=O)O)NC(=O)C(=O)[C@H](C)NC(=O)[C@H](C)NC(=O)[C@H](C)NC(=O)[C@@H](NC(C)=O)C1CCCC1)C(N)=O (Ac-[Gly(cPent)]AA[X1]DE(OAll)-NH2) | – | – | inactive | – |
| 330 nM | C=CCOC(=O)CC[C@H](NC(=O)[C@H](CC(=O)O)NC(=O)C(=O)[C@H](C)NC(=O)C(=C)NC(=O)[C@@H](NC(=O)[C@@H](NC(C)=O)[C@@H](C)CC)[C@@H](C)O)C(N)=O (Ac-IT[Dha][X1]DE(OAll)-NH2) | – | – | inactive | – |
| 220 nM | C=CCOC(=O)CC[C@H](NC(=O)[C@H](CC(=O)O)NC(=O)C(=O)[C@H](C)NC(=O)[C@H](C)NC(=O)[C@@H](NC(=O)[C@@H](NC(C)=O)c1ccccc1)[C@@H](C)O)C(N)=O (Ac-[Phg]TA[X1]DE(OAll)-NH2) | 9% | – | – | – |
| 500 nM | C=CCOC(=O)CC[C@H](NC(=O)[C@H](CC(=O)O)NC(=O)C(=O)[C@H](C)NC(=O)[C@H](CO)NC(=O)[C@@H](NC(=O)[C@@H](NC(C)=O)C1CCCC1)[C@@H](C)O)C(N)=O (Ac-[Gly(cPent)]TS[X1]DE(OAll)-NH2) | – | – | inactive | – |
| 140 nM | C=CCOC(=O)CC[C@H](NC(=O)[C@H](CC(=O)O)NC(=O)C(=O)[C@H](C)NC(=O)[C@H](C)NC(=O)[C@H](CCCCN)NC(=O)[C@@H](NC(C)=O)[C@@H](C)CC)C(N)=O (Ac-IKA[X1]DE(OAll)-NH2) | 9% | – | – | – |
| 390 nM | C=CCOC(=O)CC[C@H](NC(=O)[C@H](CC(=O)O)NC(=O)C(=O)[C@H](C)NC(=O)[C@H](C)NC(=O)[C@H](CCNC(=O)c1cnccn1)NC(=O)[C@@H](NC(C)=O)[C@@H](C)CC)C(N)=O (Ac-I[Dab](Pyrazinecarbonyl)A[X1]DE(OAll)-NH2) | 10% | – | – | – |
| 5230 nM | C=CCOC(=O)CC[C@H](NC(=O)[C@H](CC(N)=O)NC(=O)C(=O)[C@H](C)NC(=O)[C@H](C)NC(=O)[C@@H](NC(=O)[C@@H](NC(C)=O)[C@@H](C)CC)[C@@H](C)O)C(N)=O (Ac-ITA[X1]NE(OAll)-NH2) | 31% | – | – | – |
| 5670 nM | C=CCOC(=O)CC[C@H](NC(=O)[C@H](CC(=O)O)NC(=O)C(=O)[C@H](C)NC(=O)[C@H](C)NC(=O)[C@](C)(CC(C)C)NC(=O)[C@@H](NC(C)=O)C1CCCC1)C(N)=O (Ac-[Gly(cPent)][αMeL]A[X1]DE(OAll)-NH2) | – | – | inactive | – |
| 460 nM | C=CCOC(=O)CC[C@H](NC(=O)[C@H](CC(=O)O)NC(=O)C(=O)[C@H](C)NC(=O)[C@H](C)NC(=O)[C@@H](NC(=O)[C@@H](NC(C)=O)C(CC)CC)[C@@H](C)O)C(N)=O (Ac-[Nva(3-Et)]TA[X1]DE(OAll)-NH2) | 8% | – | – | – |
